Screening results from PubChem.
VLA-4 inh: inhibition in a human VLA-4 binding assay; P13612; VLA-4 expressing cells, ligand binding flow cytometry; inhibition, % (about 7 µM as worked out from the volumes in the protocol); 0.2% of 330,000 active; in the data active = inhibition above about 50%
TAAR1 antag: human TAAR1 antagonism. Q96RJ0. CHO RD-HGA16 TAAR1, Fluo-8 calcium fluorescence, antagonist. inhibition, % at 3 µM. 1.5% of 360,000 active;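 active = inhibition above a per-plate cutoff, the mean inhibition of test compounds on that plate plus 3 SD, cut at about 49% in these data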;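 also: 0% = DMSO plus EC80 beta-PEA response and 100% = DMSO alone without agonist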
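test system = CHO RD-HGA16 cells bearing hTAAR1 | replication = singlicate | controls = DMSO-only wells and EC80 β-PEA-stimulated wells | reagent = EC80 β-phenethylamine stimulus | read-out basis = percent inhibition of PEA-evoked calcium signal, max/basal emission ratio | schedule = seeding 17-24 h prior, 75-min 37 °C, 30-min RT dye loading | signal = kinetic Fluo-8 calcium fluorescence measurement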
Rce1 inh: blocks yeast Ras-converting enzyme. yeast membranes, quenched prenylated peptide cleavage fluorescence. calls only. 0.27% of 290,000 active;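 active = fall in fluorescence gain of 50% or more versus controls, with final raw signal at or below 3038400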;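 also: plate controls were neutral control wells for no effect and wells lacking membranes for full effect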
Target sequence (Q03530 whole entry, looked up): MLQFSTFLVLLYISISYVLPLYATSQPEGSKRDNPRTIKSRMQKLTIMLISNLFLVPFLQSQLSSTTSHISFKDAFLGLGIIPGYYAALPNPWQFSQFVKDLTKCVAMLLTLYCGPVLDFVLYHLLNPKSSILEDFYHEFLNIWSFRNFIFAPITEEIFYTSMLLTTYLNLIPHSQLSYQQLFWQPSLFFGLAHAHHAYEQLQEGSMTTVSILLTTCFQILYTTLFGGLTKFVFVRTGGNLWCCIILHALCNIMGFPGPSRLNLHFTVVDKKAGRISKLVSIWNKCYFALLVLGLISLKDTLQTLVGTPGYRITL
Platelet DG rel: modulates dense granule release in human platelets; human platelet-rich plasma, SFLLRN dense granule ATP release, luminescence; inhibition, %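 (compounds screened at 7.5 µM in platelet-rich plasma)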; 0.22% of 300,000 active;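 active = mean replicate score, as percent of positive control, at or above 50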
TAAR1 ag: agonists of human TAAR1. AID 624467. 0.99% of 360,000 active. CHO RD-HGA16 TAAR1, Fluo-8 calcium fluorescence; vehicle wells 0%, saturating PEA agonist 100%. activation, % at 3 µM;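 active = activation above the mean activation of all test compounds in the run plus 3 SD, cut at about 38% in these data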
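Test system: RD-HGA16 (CHO) cells co-expressing Gα16 and hTAAR1; dosing: one-point dosing at 3 µM (nominal); timing: 17-24 h seeding, 75 min 37 °C dye, 30 min RT; signal: kinetic Fluo-8 calcium fluorescence; read-out basis: % activation relative to PEA EC100 response; controls: DMSO and PEA EC100; replicates: n 1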
* marks the source's active call; other numbers are inactive results. Only some compounds are listed: those with a hit (about 2.6% of all), similar ones and a draw of the others.

For O=C(Nc1nccs1)C1CCCN(S(=O)(=O)c2cccc3cccnc23)C1 (centres undefined) the results were VLA-4 inh 39, TAAR1 antag 50*, Rce1 inh inactive, Platelet DG rel -2 and TAAR1 ag 11.
`COc1ccc(NC2CCCN(C(=O)c3cccc(C)n3)C2)cc1OC` (centres undefined) gave VLA-4 inh -11, TAAR1 antag -28, Rce1 inh inactive, Platelet DG rel -6 and TAAR1 ag 1.
Screening O=C(NC1CCCCC1)c1cc(C2CC2)nn1-c1ccccc1 returned VLA-4 inh 9, TAAR1 antag -5 and TAAR1 ag 9.
For Cc1ccc(NC(=O)C2COc3ccccc3O2)cc1 (centres undefined) the results were VLA-4 inh -4, TAAR1 antag 7, Rce1 inh inactive, Platelet DG rel -6 and TAAR1 ag 3.
Screening OCCCCNCc1ccc(OCc2ccc(Cl)cc2Cl)cc1 returned VLA-4 inh 45, TAAR1 antag 11, Rce1 inh inactive, Platelet DG rel -5 and TAAR1 ag 38*.
C[C@@H](NC(=O)/C(C#N)=C/c1ccc(O)c(O)c1)c1ccccc1 was read as VLA-4 inh -4, TAAR1 antag -28 and TAAR1 ag 20.
`COc1ccccc1Oc1c(C)oc2c(CN3CCN(C)CC3)c(O)ccc2c1=O` gave VLA-4 inh 2, TAAR1 antag 9, Rce1 inh inactive, Platelet DG rel 2 and TAAR1 ag 3.
For CCCN(C(=O)Cc1c(C(=O)O)n(C)c2ccccc12)c1cccc(C)c1 the results were VLA-4 inh -10, TAAR1 antag -21, Rce1 inh inactive, Platelet DG rel -4 and TAAR1 ag 3.
`O=S1(=O)CC(N2CCCCC2)CN1Cc1cn(Cc2ccc(C(F)(F)F)cc2)nn1` (centres undefined) gave TAAR1 antag -6 and TAAR1 ag 12.
For CCOc1ccccc1N1CCN(C(=O)c2cccc(-c3ccc(O)cc3)c2)CC1 the results were VLA-4 inh 2, TAAR1 antag 51*, Rce1 inh inactive, Platelet DG rel -1 and TAAR1 ag 14.
`COc1ccc(CCN2C(=S)N(C)C(=O)C2CC(=O)Nc2ccc(OC)cc2)cc1` (centres undefined) gave VLA-4 inh 1, TAAR1 antag 26, Rce1 inh inactive, Platelet DG rel 3 and TAAR1 ag 13.
Cc1cc(C(=O)NNC(=O)c2ccc(Cl)c(S(N)(=O)=O)c2)c(C)o1 was read as VLA-4 inh 6, TAAR1 antag -8 and TAAR1 ag 1.
Screening COc1ccc(-c2cc(C(=O)OCC(=O)N3CCCCC3)c3ccccc3n2)cc1OC returned VLA-4 inh -8, TAAR1 antag 71* and TAAR1 ag 9.
C=CCn1c2ccccc2c2nnc(SCN3C(=O)c4ccccc4C3=O)nc21 was read as VLA-4 inh -6, TAAR1 antag 51*, Rce1 inh inactive, Platelet DG rel -10 and TAAR1 ag 16.
For CC(=O)C1=C(C)N(Cc2ccc(F)cc2)C(=S)NC1c1ccc(Cl)cc1 (centres undefined) the results were TAAR1 antag 26 and TAAR1 ag -1.
Screening O=C(c1ccc(C(F)(F)F)cc1)N1CCC(=O)N(C(COCc2ccc(Cl)cc2)Cc2ccccc2)CC1 (centres undefined) returned TAAR1 antag 26, Rce1 inh inactive, Platelet DG rel 3 and TAAR1 ag 7.
`Cc1ccc(NN2C(=O)C=C(c3ccc(Cl)cc3)C2=O)cc1` gave VLA-4 inh 40, TAAR1 antag 58*, Rce1 inh inactive, Platelet DG rel 57* and TAAR1 ag 37.
Screening COc1ccc(Br)cc1CNC(=O)c1ccc2c(c1)N(C)CCS2 returned VLA-4 inh -4, TAAR1 antag -2, Rce1 inh inactive, Platelet DG rel 97* and TAAR1 ag -1.
`COc1ccccc1NC(=O)Cc1nnc(SCC(=O)Nc2nccs2)n1C` gave VLA-4 inh 6, TAAR1 antag 8, Rce1 inh active, Platelet DG rel 5 and TAAR1 ag -4.
`CC(O)COc1ccc(/C(=N/O)c2ccccc2)cc1` (centres undefined) gave VLA-4 inh 7, TAAR1 antag -16, Rce1 inh inactive, Platelet DG rel 1 and TAAR1 ag 38*.
`c1cc2c(cc1C1=NNC(=NC3CC3)SC1)OCCO2` gave VLA-4 inh -1, TAAR1 antag 8, Rce1 inh inactive, Platelet DG rel 75* and TAAR1 ag 0.
COc1ccc(-n2c(C)cc(/C=N/Nc3nc(N4CCOCC4)nc(N4CCOCC4)n3)c2C)cc1 was read as VLA-4 inh -7, TAAR1 antag 50*, Rce1 inh inactive, Platelet DG rel -5 and TAAR1 ag 14.
